Calls of active or inactive are those of the source. The calls are words filed in the database; no cut-off is given here.
What was measured:
[1] = AUC (0 to 6.4 hrs) in Wistar rat mesenteric lymph at 10 mg/kg, po; format: ADME, organism-based, Mesenteric lymph node; parameters: time < 6.4 hr, dose 10 mg/kg, route oral; conditions: in vivo
[2] = test system: Plasma; assay: AUC (0 to 6.4 hrs) in Wistar rat plasma at 10 mg/kg, po; format: ADME, organism-based; parameters: time < 6.4 hr, dose 10 mg/kg, route oral; conditions: in vivo
[3] = Tmax in Wistar rat mesenteric lymph at 10 mg/kg, po; format: ADME, organism-based, Mesenteric lymph node; parameters: dose 10 mg/kg, route oral
Summary of the method: (§1)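 Male Wistar rats given 10 mg/kg orally in 5% DMSO/succinylated gelatin. At selected times, anesthesia with thiobutobarbital 150 mg/kg ip, laparotomy and thoracic lymph duct catheter. Mesenteric lymph collected for at least 10 min, with a plasma sample at mid-collection. Methanol precipitation, then LC-MS-MS with internal standard.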

[4] = Cmax in Wistar rat mesenteric lymph at 10 mg/kg, po; format: ADME, organism-based, Mesenteric lymph node; parameters: dose 10 mg/kg, route oral; summary of the method: as §1
[5] = Cmax in Wistar rat plasma at 10 mg/kg, po; format: ADME, organism-based; parameters: dose 10 mg/kg, route oral; summary of the method: as §1
[6] = Tmax in Wistar rat plasma at 10 mg/kg, po; format: ADME, organism-based; parameters: dose 10 mg/kg, route oral; summary of the method: as §1
[7] = Lipophilicity, log D of the compound at pH 7.4; format: physicochemical; conditions: buffer
[8] = molecular target: Sphingosine 1-phosphate receptor 3 (Homo sapiens, UniProt Q99500); assay: Agonist activity at human recombinant S1P3 receptor expressed in CHO cells assessed as membrane-bound 35S-GTPgammaS incubated 30 mins prior to substrate addition measured after 1 hr by topcount scintillation counting analysis; format: functional, cell-based
[9] = molecular target: Sphingosine 1-phosphate receptor 1 (Homo sapiens, UniProt P21453); assay: Agonist activity at human recombinant S1P1 receptor expressed in CHO cells assessed as membrane-bound 35S-GTPgammaS incubated 30 mins prior to substrate addition measured after 1 hr by topcount scintillation counting analysis; format: functional, cell-based
[10] = AUC (0 to 24 hrs) in Wistar rat mesenteric lymph at 10 mg/kg, po; format: ADME, organism-based, Mesenteric lymph node; parameters: time < 24 hr, dose 10 mg/kg, route oral; conditions: in vivo
[11] = test system: Plasma; assay: AUC (0 to 24 hrs) in Wistar rat plasma at 10 mg/kg, po; format: ADME, organism-based; parameters: time < 24 hr, dose 10 mg/kg, route oral; conditions: in vivo
[12] = Drug uptake in Wistar rat mesenteric lymph at 10 mg/kg, po after 24.8 hrs; format: ADME, organism-based, Mesenteric lymph node; parameters: dose 10 mg/kg, route oral; conditions: read-out: Drug uptake; summary of the method: as §1
[13] = Drug uptake in Wistar rat mesenteric lymph at 10 mg/kg, po after 6 hrs; format: ADME, organism-based, Mesenteric lymph node; parameters: dose 10 mg/kg, route oral; conditions: read-out: Drug uptake; summary of the method: as §1
[14] = Drug uptake in Wistar rat mesenteric lymph at 10 mg/kg, po after 3 hrs; format: ADME, organism-based, Mesenteric lymph node; parameters: dose 10 mg/kg, route oral; conditions: read-out: Drug uptake; summary of the method: as §1
[15] = Drug uptake in Wistar rat mesenteric lymph at 10 mg/kg, po after 2.3 hrs; format: ADME, organism-based, Mesenteric lymph node; parameters: dose 10 mg/kg, route oral; conditions: read-out: Drug uptake; summary of the method: as §1
[16] = Drug uptake in Wistar rat mesenteric lymph at 10 mg/kg, po after 1.7 hrs; format: ADME, organism-based, Mesenteric lymph node; parameters: dose 10 mg/kg, route oral; conditions: read-out: Drug uptake; summary of the method: as §1
[17] = Drug uptake in Wistar rat mesenteric lymph at 10 mg/kg, po after 1 hr; format: ADME, organism-based, Mesenteric lymph node; parameters: dose 10 mg/kg, route oral; conditions: read-out: Drug uptake; summary of the method: as §1
[18] = Plasma concentration in Wistar rat at 10 mg/kg, po after 24.8 hrs; format: ADME, organism-based; parameters: dose 10 mg/kg, route oral; summary of the method: as §1
[19] = Plasma concentration in Wistar rat at 10 mg/kg, po after 2.3 hrs; format: ADME, organism-based; parameters: dose 10 mg/kg, route oral; summary of the method: as §1
[20] = Plasma concentration in Wistar rat at 10 mg/kg, po after 1.7 hrs; format: ADME, organism-based; parameters: dose 10 mg/kg, route oral; summary of the method: as §1
[21] = Plasma concentration in Wistar rat at 10 mg/kg, po after 1 hr; format: ADME, organism-based; parameters: dose 10 mg/kg, route oral; summary of the method: as §1
[22] = Plasma concentration in Wistar rat at 10 mg/kg, po after 6 days; format: ADME, organism-based; parameters: dose 10 mg/kg, route oral
[23] = Plasma concentration in Wistar rat at 10 mg/kg, po after 3 days; format: ADME, organism-based; parameters: dose 10 mg/kg, route oral
[24] = Plasma concentration in Wistar rat at 10 mg/kg, po after 24 hrs; format: ADME, organism-based; parameters: dose 10 mg/kg, route oral
[25] = Plasma concentration in Wistar rat at 10 mg/kg, po after 6 hrs; format: ADME, organism-based; parameters: dose 10 mg/kg, route oral
[26] = Plasma concentration in Wistar rat at 10 mg/kg, po after 3 hrs; format: ADME, organism-based; parameters: dose 10 mg/kg, route oral
[27] = test system: Rattus norvegicus; assay: Lymphopenic activity in Wistar rat assessed as reduction in blood lymphocyte count at 10 mg/kg, po after 144 hrs; format: functional
Summary of the method: (§2)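 Normotensive male Wistar rats given 1–10 mg/kg by gavage in 5% DMSO/7.5% succinylated gelatin. Blood taken before and 3, 6 and 24 h after dosing, with later times for some compounds. Lymphocytes counted by hematology analyzer. % LC change calculated per animal relative to the predose value (=100%). Mean ± SEM.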

[28] = test system: Rattus norvegicus; assay: Lymphopenic activity in Wistar rat assessed as reduction in blood lymphocyte count at 10 mg/kg, po after 72 hrs; format: functional; summary of the method: as §2
[29] = test system: Rattus norvegicus; assay: Lymphopenic activity in Wistar rat assessed as reduction in blood lymphocyte count at 10 mg/kg, po after 24 hrs; format: functional; summary of the method: as §2
[30] = Oral bioavailability in Wistar rat at 10 mg/kg; format: ADME, organism-based; conditions: in vivo
Summary of the method: (§3)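 Male Wistar rats (~250 g), 10 mg/kg by gavage as a DMSO solution added to 7.5% succinylated gelatin in water (5% DMSO final). Sublingual blood under light isoflurane predose and at 0.5, 1, 2, 3, 4, 6, 8, 24 h into EDTA. Plasma LC-MS-MS after methanol precipitation. Noncompartmental parameters. Bioavailability referenced to 1 mg/kg iv.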

[31] = Tmax in Wistar rat at 10 mg/kg, po; format: ADME, organism-based; parameters: dose 10 mg/kg, route oral; conditions: in vivo; summary of the method: as §3
[32] = Cmax in Wistar rat at 10 mg/kg, po; format: ADME, organism-based; parameters: dose 10 mg/kg, route oral; conditions: in vivo; summary of the method: as §3
[33] = AUC (0 to 24 hrs) in Wistar rat at 10 mg/kg, po; format: ADME, organism-based; parameters: time < 24 hr, dose 10 mg/kg, route oral; conditions: plasma
[34] = Half life in Wistar rat at 1 mg/kg, iv; format: ADME, organism-based; parameters: dose 1 mg/kg, route intravenous; conditions: in vivo
Summary of the method: (§4)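 Male Wistar rats (~250 g), jugular vein and carotid artery catheters implanted 2 days before dosing under isoflurane with buprenorphine analgesia. 1 mg/kg given as a 5 min jugular infusion in aqueous mixed micellar vehicle (phospholipids, bile acids). Serial EDTA blood sampling up to 24 h. Plasma analysed by LC-MS-MS after methanol precipitation. Noncompartmental analysis.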

[35] = Volume of distribution at steady state in Wistar rat at 1 mg/kg, iv; format: ADME, organism-based; parameters: dose 1 mg/kg, route intravenous; conditions: in vivo, read-out: Vdss; summary of the method: as §4
[36] = test system: Rattus norvegicus; assay: Clearance in Wistar rat at 1 mg/kg, iv; format: ADME, organism-based; parameters: dose 1 mg/kg, route intravenous; conditions: in vivo; summary of the method: as §4
[37] = Intrinsic clearance in Wistar rat hepatocytes assessed per 10^6 cells at 1 uM by LC-MS/MS analysis; format: ADME, cell-based, Hepatocyte; conditions: read-out: CLH
Summary of the method: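 Male rat hepatocytes from two-step collagenase perfusion (viability ≥85%), plated at 5.0 × 10^5 viable cells/mL on collagen and preincubated ~3 h at 37 °C, 5% CO2. Compound at 1 µM final. Duplicate wells sampled at 0–24 h with methanol/0.3% SDS. LC-MS-MS (MRM). CLint from initial first-order disappearance rates.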

Chain of Sphingosine 1-phosphate receptor 1 (P21453 whole entry): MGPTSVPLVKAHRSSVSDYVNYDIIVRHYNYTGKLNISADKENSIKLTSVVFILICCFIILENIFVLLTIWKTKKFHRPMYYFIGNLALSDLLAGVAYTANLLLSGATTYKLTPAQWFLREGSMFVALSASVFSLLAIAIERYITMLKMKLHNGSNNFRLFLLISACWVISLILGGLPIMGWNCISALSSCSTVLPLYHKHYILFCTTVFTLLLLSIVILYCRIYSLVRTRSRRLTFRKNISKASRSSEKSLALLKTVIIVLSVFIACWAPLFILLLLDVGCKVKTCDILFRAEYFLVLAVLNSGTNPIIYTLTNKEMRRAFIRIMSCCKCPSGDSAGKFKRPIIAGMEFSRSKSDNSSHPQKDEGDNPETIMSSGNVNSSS
Chain of Sphingosine 1-phosphate receptor 3 (Q99500 whole entry): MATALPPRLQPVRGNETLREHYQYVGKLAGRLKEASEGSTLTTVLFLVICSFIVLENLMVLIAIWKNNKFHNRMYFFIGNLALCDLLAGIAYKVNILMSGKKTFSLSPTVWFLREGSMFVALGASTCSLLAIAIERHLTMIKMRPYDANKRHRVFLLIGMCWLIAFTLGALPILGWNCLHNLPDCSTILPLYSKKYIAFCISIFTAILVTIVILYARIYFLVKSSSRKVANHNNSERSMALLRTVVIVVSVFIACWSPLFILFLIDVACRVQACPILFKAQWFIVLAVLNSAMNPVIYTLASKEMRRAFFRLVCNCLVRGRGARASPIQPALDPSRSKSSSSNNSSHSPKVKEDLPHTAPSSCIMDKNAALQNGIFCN

CCc1cc(-c2noc(-c3sc(CC)c4c3CCC(C)(C)C4)n2)cc(C)c1OC[C@@H](O)CO
AUC [1]: 31300 ng/mL/h
AUC [2]: 1880 ng/mL/h
Tmax [3]: 1.4 h
Cmax [4]: 9050 ng/mL
Cmax [5]: 376 ng/mL
Tmax [6]: 6.4 h
logD [7]: 5.4
EC50 [8]: 15 nM
EC50 [9]: 2.4 nM

CCc1cc(-c2noc(-c3sc(CC)c4c3CCC(C)(C)C4)n2)cc(C)c1OC[C@@H](O)CNC(=O)CO
AUC [10]: 70500 ng·h/mL
Tmax [3]: 3 h
Cmax [4]: 8090 ng/mL
AUC [11]: 1660 ng·h/mL
Cmax [5]: 911 ng/mL
Tmax [6]: 6 h
logD [7]: 4.3
concentration at 24.8 h [12]: 684 ng/mL
concentration at 6 h [13]: 4590 ng/mL
concentration at 3 h [14]: 8090 ng/mL
concentration at 2.3 h [15]: 4600 ng/mL
concentration at 1.7 h [16]: 4340 ng/mL
concentration at 1 h [17]: 5790 ng/mL
concentration at 24.8 h [18]: 680 ng/mL
concentration at 2.3 h [19]: 123 ng/mL
concentration at 1.7 h [20]: 58.1 ng/mL
concentration at 1 h [21]: 44.4 ng/mL
concentration at 144 h [22]: 66 ng/mL
concentration at 72 h [23]: 236 ng/mL
concentration at 24 h [24]: 530 ng/mL
concentration at 6 h [25]: 911 ng/mL
concentration at 3 h [26]: 132 ng/mL
Activity [27]: Active
Activity [28]: Active
Activity [29]: Active
bioavailability [30]: > 33%
Tmax [31]: 6 h
Cmax [32]: 1450 ng/mL
AUC(0-t) at 24 h [33]: 28100 ng·h/mL
half-life [34]: 21 h
Vd [35]: 3.5 L/kg
clearance [36]: 2 mL/min/kg
hepatocyte CLint at 1 µM [37]: 3.1 µL/min/1e6 cells
EC50 [8]: 8.9 nM
EC50 [9]: 4.6 nM
